The structures appear in SMILES notation.

For assay [1], the species on record is Homo sapiens. In words: In vitro inhibition of ADP-induced aggregation of human platelet rich plasma in the presence of pig aortal microsomes. The format is functional. The settings on record: Aorta. Put shortly:
(§1)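 Human citrated blood (0.38% citrate final), PRP by centrifugation at 200g, room temperature. Drug added to 1.0 mL PRP, 2 min at 37 °C with stirring (500 rpm), then pig aortal microsomes 3 min; microsome amount set by the dazoxiben standard. Aggregation induced by 5 μM ADP (final), read turbidimetrically.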

The species named for assay [2] is Homo sapiens. The experiment in a line: Relative potency to inhibit ADP-induced aggregation of human platelet rich plasma compared to that of dazoxiben, in vitro using pig aortal microsomes. The settings on record: Aorta. The format is functional.
For assay [3], the species on record is Homo sapiens. In words: In vitro inhibition of ADP-induced aggregation of human platelet rich plasma in the presence of pig aortal microsomes. In kind it is functional. The settings on record: Aorta. In a few lines:
as §1

The species named for assay [4] is Homo sapiens. The experiment in a line: Relative potency to inhibit ADP-induced aggregation of human platelet rich plasma compared to that of dazoxiben, in vitro using pig aortal microsomes. In kind it is functional. The settings on record: Aorta.
For assay [5], the target named is T1, Thromboxane-A synthase (Homo sapiens) (UniProt P24557).
T1 sequence (whole entry): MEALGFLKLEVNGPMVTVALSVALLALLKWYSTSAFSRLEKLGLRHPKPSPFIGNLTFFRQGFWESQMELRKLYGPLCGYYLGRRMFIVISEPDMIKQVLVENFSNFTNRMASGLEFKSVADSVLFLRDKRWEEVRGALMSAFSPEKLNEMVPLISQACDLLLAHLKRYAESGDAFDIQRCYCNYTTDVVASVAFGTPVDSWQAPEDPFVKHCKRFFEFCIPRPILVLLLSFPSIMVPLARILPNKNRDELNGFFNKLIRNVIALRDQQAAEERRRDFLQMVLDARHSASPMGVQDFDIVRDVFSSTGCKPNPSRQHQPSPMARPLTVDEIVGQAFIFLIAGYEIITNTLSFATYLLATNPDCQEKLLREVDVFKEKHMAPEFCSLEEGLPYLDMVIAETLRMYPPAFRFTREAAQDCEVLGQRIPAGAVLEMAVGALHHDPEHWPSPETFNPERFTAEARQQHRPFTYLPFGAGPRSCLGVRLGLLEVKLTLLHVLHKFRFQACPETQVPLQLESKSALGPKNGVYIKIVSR
The experiment in a line: Relative potency of thromboxane A2 synthetase as reduced ADP-induced aggregation of human platelet rich plasma compared to dazoxiben. In kind it is functional, cell-free.

The subject of assay [6] is Mus musculus. In words: Activity at 20 mg/kg given intravenously against mortality in a pulmonary thromboembolism model in mice (10 animals) at -3h. In kind it is functional. Particulars: route intravenous. In a few lines: (§2)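 Male Swiss-Webster mice (22-26 g); test material given iv in 0.2 mL CMC before challenge (mostly at -3 h, one group at -1 h). At hour 0, collagen extract plus epinephrine hydrochloride given iv in 0.2 mL 0.9% saline via tail vein. The collagen amount was set per lot as the minimum giving 90-100% mortality in CMC-vehicle controls. Readout: % surviving at 24 h.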

For assay [7], the system named is Mus musculus. In words: Activity at 10 mg/kg given intravenously against mortality in a pulmonary thromboembolism model in mice (10 animals) at -3h. The format is functional. The settings on record: route intravenous. In a few lines:
as §2

For a further assay, the system named is Rattus norvegicus. In words: Effect of perorally administered compound on systolic blood pressure and proteinuria was studied with a 5/6 renal ablated rat as a model of progressive injury. In kind it is functional, Artery. Put shortly: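 Male Munich Wistar rats (200-270 g) with 5/6 renal ablation were dosed in drinking water from 1 week post-surgery at 68, 205 or 410 mg/kg/day; controls received water. Conscious systolic pressure measured weekly by tail cuff. 24-h urinary protein measured every 2 weeks by the sulfosalicylic acid method.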

For assay [8], the species on record is Homo sapiens. The experiment in a line: In vitro inhibition of ADP-induced aggregation of human platelet rich plasma in the presence of pig aortal microsomes, at 5*10e-6 M compound concentration.
Assay [9] concerns Mus musculus. The experiment in a line: Activity at 10 mg/kg […] against mortality in a pulmonary thromboembolism model in mice (10 animals) at -18h following oral administration. In kind it is functional. Put shortly: (§3)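 Male Swiss-Webster mice (22-26 g), 10 per group (one group of 9); test material given po in 0.2 mL CMC at -1, -3, -5 or -18 h before challenge. At hour 0, collagen extract plus epinephrine hydrochloride given iv via tail vein in 0.9% saline. The collagen amount was titrated per lot to 90-100% mortality in vehicle controls. Readout: % surviving at 24 h.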

The test system of assay [10] is Mus musculus. The experiment in a line: Activity at 10 mg/kg […] against mortality in a pulmonary thromboembolism model in mice (10 animals) at -1h following oral administration. In kind it is functional. In a few lines:
as §3

Assay [11] relates to Mus musculus. In words: Activity at 10 mg/kg […] against mortality in a pulmonary thromboembolism model in mice (10 animals) at -7h following oral administration. The format is functional.
Assay [12] concerns Mus musculus. In words: Activity at 10 mg/kg […] against mortality in a pulmonary thromboembolism model in mice (9 animals) at -3h following oral administration. In kind it is functional. In a few lines:
as §3

The subject of assay [13] is Mus musculus. The experiment in a line: Activity at 10 mg/kg […] against mortality in a pulmonary thromboembolism model in mice (10 animals) at -5h following oral administration. The format is functional. In a few lines:
as §3

As usually defined, the IC50 is the midpoint of a concentration-inhibition curve. `CCOC(=O)/C(C)=C\c1ccc(Cn2ccnc2)[nH]1`: the IC50 in the assay listed under Homo sapiens [1] amounted to 8.1 µM. The Relative potency in the assay filed under Homo sapiens [2] worked out at 0.31.
In the case of `CCOC(=O)/C(C)=C\c1ccc(Cn2ccnc2)n1C`, the concentration for half-maximal inhibition (IC50) in the assay filed under Homo sapiens [3] came out at 26 µM. The molecule also returned a Relative potency in the assay listed under Homo sapiens [4] of 0.08.
For the molecule `CCOC(=O)/C(C)=C\c1ccc(Cc2cccnc2)n1C(C)C`, the IC50 in the assay filed under Homo sapiens [1] turned out to be 32 µM. In the assay filed under Homo sapiens [2], this molecule displayed a Relative potency of 0.06.
For `CCOC(=O)/C(C)=C\c1ccc(Cc2cccnc2)n1-c1ccccc1`, in that order: 180 µM and 0.01.
For `C/C(=C\c1ccc(Cn2ccnc2)[nH]1)C(=O)OCc1ccccc1` the same measures were 20 µM and 0.11.
The molecule `C/C(=C/c1ccc(Cc2cccnc2)n1-c1ccccc1)C(=O)O` displayed a Relative potency in [5] of 0.08.
Same read-out and setting: the same measure for `C/C(=C\c1ccc(Cn2ccnc2)[nH]1)C(=O)O`: 0.24.
On to `CCOC(=O)/C=C/c1cc(Cn2ccnc2)n(C)c1`, for which, in the assay listed under Homo sapiens [1], the IC50 is 1.8 µM. For the same molecule, the Relative potency in the assay filed under Homo sapiens [2] amounted to 1.2.
Turning to `CCOC(=O)/C(C)=C/c1cc(Cn2ccnc2)n(C)c1`, in the assay filed under Homo sapiens [1], the IC50 turned out to be 1.8 µM. Also, in the assay listed under Homo sapiens [2], the Relative potency amounted to 1.1.
With `C/C(=C/c1ccc(Cc2cccnc2)n1C)C(=O)O`, the survival at 20 mg/kg with Mus musculus [6] was found to be 30%. For the same molecule, the survival at 10 mg/kg with Mus musculus [7] is 0%. The molecule also had a Relative potency in [5] of 46.
In assay [5], `C/C(=C/c1ccc(Cc2cccnc2)n1CC(C)(C)C)C(=O)O` returned a Relative potency of 0.24.
`C/C(=C/c1cc(Cc2cccnc2)n(C(C)(C)C)c1)C(=O)O` had a survival at 10 mg/kg in the assay with Mus musculus [7] of 30%. The molecule also had a Relative potency in assay [5] of 43.
`C/C(=C\c1cc(Cn2ccnc2)n(C)c1)C(=O)O`: the Relative potency in [5] was 1.3.
In the case of `CCOC(=O)/C(C)=C\c1ccc(Cc2cccnc2)n1CC(C)(C)C`, the half-inhibitory concentration (IC50) in the assay filed under Homo sapiens [1] came to 57 µM. This molecule registered a Relative potency in the assay filed under Homo sapiens [2] of 0.03.
As to `CCOC(=O)[C@H](CCc1ccccc1)N[C@@H](C)C(=O)N1CCC[C@H]1C(=O)O`, the ED with Rattus norvegicus is 4 mg/kg.
Usually inhibition stands for how much of the control response was suppressed. As for `CCOC(=O)/C(C)=C\c1ccc(Cc2cccnc2)n1C`, the inhibition in the assay filed under Homo sapiens [8] stood at 49%.
Consider `CCOC(=O)/C=C\c1ccc(Cn2ccnc2)n1C`, for which the half-inhibitory concentration (IC50) in the assay listed under Homo sapiens [1] is 8.9 µM. The Relative potency in the assay listed under Homo sapiens [2] worked out at 0.25.
`CCn1c(/C=C(/C)C(=O)O)ccc1Cc1cccnc1` showed a survival at 20 mg/kg in the assay on Mus musculus [6] of 10%. In addition, the survival at 10 mg/kg in the assay on Mus musculus [7] was 10%. The molecule further registered a Relative potency in assay [5] of 45.
`COC(=O)[C@@H]1CC1c1ccc(Cn2ccnc2)n1C` (some centres not stated) gave a Relative potency in assay [5] of 0.22.
Still for that read-out and setting: the same measure for `Cn1c(/C=C/C(=O)O)ccc1Cn1ccnc1`: 0.75.
As to `CCOC(=O)/C(C)=C\c1cc(Cc2cccnc2)n(C(C)(C)C)c1`, the IC50 in the assay listed under Homo sapiens [1] amounted to 3.2 µM. Besides, the Relative potency in the assay filed under Homo sapiens [2] was found to be 0.59.
For `CCOC(=O)/C(C)=C\c1ccc(Cc2cccnc2)n1CC` the same measures were 14 µM and 0.14.
In assay [5], `C/C(=C/c1ccc(Cc2cccnc2)n1C(C)C)C(=O)O` displayed a Relative potency of 0.9.
On to `Cc1c(Cn2ccnc2)c2ccccc2n1CCC(=O)O` [DAZMEGREL], for which, in the assay filed under Homo sapiens [1], the IC50 stood at 1.9 µM. Further, in the assay listed under Homo sapiens [2], the Relative potency stood at 1. For the same molecule, the survival at 10 mg/kg is 10% in the assay on Mus musculus [9]; 20% in the assay on Mus musculus [10]; 0% in the assay with Mus musculus [11]; 11% in the assay with Mus musculus [12]; 20% with Mus musculus [13].
The molecule `Cn1cc(/C=C/C(=O)O)cc1Cn1ccnc1` came in with a Relative potency in assay [5] of 0.62.

For the origin of these results see ChEMBL document CHEMBL1124451, “[(1H-imidazol-1-yl)methyl]- and [(3-pyridinyl)methyl]pyrroles as thromboxane synthetase inhibitors” (J Med Chem, 1989).
